The list is not random: actives were taken first. Their share in the collection is about 2.6%.
FGF22 binding: binders of recombinant human FGF22 by thermal shift | activity (Tm shift, normalised), % at 9.99 µM | AID 651658 | Q9HCT0 | hit rate 1.5% among 340,000 | SYPRO orange fluorescence; percent of sucrose octasulfate shift, DMSO zero;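 active = mean Tm shift, scaled 0 neutral to 100 positive control, at about 1.3% or above, every replicate too, limit read from the data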
NSD2 HMT inh: NSD2 (human) methyltransferase inhibition; NSD2 peptide methylation, AlphaScreen, 120 min; hit rate 0.54% among 310,000; inhibition, % at 12.5 µM; AID 743445; in the data active = inhibition above about 50%
UCH37 DUB inh: blocks the human deubiquitinase UCH37; Q9Y5K5; purified proteasome/UCH37, Ub-AMC cleavage fluorescence; inhibition, % (test concentration not listed); hit rate 0.33% among 330,000;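 active = mean inhibition over replicate wells above about 20%, limit read from the data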
Target sequence (Q9Y5K5 whole entry, looked up): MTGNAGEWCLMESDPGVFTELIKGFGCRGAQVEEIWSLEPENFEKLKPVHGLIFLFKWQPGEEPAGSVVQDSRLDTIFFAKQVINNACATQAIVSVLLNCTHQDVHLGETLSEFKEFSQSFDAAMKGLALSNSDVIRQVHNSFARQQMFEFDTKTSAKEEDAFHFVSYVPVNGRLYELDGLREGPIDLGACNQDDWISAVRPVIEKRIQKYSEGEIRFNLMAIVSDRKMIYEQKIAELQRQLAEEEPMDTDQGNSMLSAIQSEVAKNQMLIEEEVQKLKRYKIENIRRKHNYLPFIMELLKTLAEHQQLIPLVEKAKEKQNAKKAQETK
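Assay system: Proteasome-bound UCH37. Buffer or medium: pH 7.4 Tris-HCl (50 mM) with ovalbumin, ATP-MgCl2, DTT. Incubation: 30 min preincubation with enzyme, 25 min cleavage at room temperature. Measured by: fluorescence, ex 355 nm, em 460 nm. Read-out basis: percent inhibition. Control set: wells without proteasome as full block, compound-free enzyme plus substrate as uninhibited.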
Casp6 inh: caspase-6 (human) enzyme inhibition; hit rate 0.53% among 350,000; inhibition, % at 12.5 µM; P55212; purified caspase-6, Z-VEID-R110 cleavage fluorescence;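 active = mean inhibition across replicates at least about 35%, with every replicate also reaching that limit, limit read from the data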
SIRT5 inh: inhibitors of human sirtuin-5 desuccinylase; Q9NXA8; Purified SirT5, succinyl-peptide AMC, trypsin-coupled fluorescence; inhibition, % at 15 µM; hit rate 1.1% among 330,000; AID 652115; in the data active = inhibition above about 15%
Numbers stand for hits; i = inactive; nt = not tested or not shown.

SMILES | FGF22 binding | NSD2 HMT inh | UCH37 DUB inh | Casp6 inh | SIRT5 inh
N#Cc1c(NC(=O)c2ccccc2Cl)n(Cc2ccccc2)c2nc3ccccc3nc12 | i | 98.2 | nt | 100.0 | i
COc1ccc(NC(=O)c2cccc(S(=O)(=O)N3CCN(C)CC3)c2)c(OC)c1 | nt | i | i | i | i
O=C(O)CCCC(=O)Nc1ccccc1C(=O)N1CCCC1 | nt | i | i | nt | nt
COC(=O)[C@]12CCCCC=C1N(Cc1ccccc1)C(=O)[C@H](CC(=O)NCCCCc1ccccc1)C2 | i | nt | nt | i | 17
Cc1ccc(S(=O)(=O)Nc2ccc3c(c2)C(=O)N([C@H](C)CO)C[C@@H](C)[C@H](CN(C)C(=O)Nc2ccc(C(F)(F)F)cc2)OCCCC[C@@H](C)O3)cc1 | i | nt | nt | i | 15.6
O=C(NN=Cc1cn(CCOc2ccccc2)c2ccccc12)c1ccncc1 | nt | nt | i | nt | nt
O=C(C[C@H]1C[C@@H]2c3cc(NS(=O)(=O)c4ccc(F)cc4)ccc3O[C@@H]2[C@H](CO)O1)NCc1ccncc1 | i | nt | nt | i | i
CC(C)C(NS(=O)(=O)c1ccc2c(c1)Cc1cc(S(=O)(=O)NC(C(=O)O)C(C)C)ccc1-2)C(=O)O (stereo not drawn) | i | i | i | i | 25
O=c1c2cc(Cl)ccc2nc(-c2ccccc2)n1O | 46.0 | i | i | i | i
COc1ccc(CN(C)C[C@@H]2Oc3ccc(NC(=O)Cn4cnnn4)cc3C(=O)N([C@@H](C)CO)C[C@H]2C)cc1 | i | nt | nt | i | i
CC1NC(=S)N(C2CCCCC2)C1=O (stereo not drawn) | 43 | i | i | i | i
O=C(O)CCCN1C(=O)/C(=C\c2ccco2)SC1=S | i | 100.6 | i | i | i
COc1cc(C=NNC(=O)c2cnccn2)ccc1O | nt | nt | i | nt | nt
C[C@H](CO)N1C[C@H](C)[C@H](CN(C)S(=O)(=O)c2ccc(Cl)cc2)OCCCC[C@H](C)Oc2ccc(NC(=O)Nc3ccc4c(c3)OCO4)cc2C1=O | i | nt | nt | i | 20.7
C[C@@H]1CN([C@@H](C)CO)C(=O)c2cc(NC(=O)CCN3CCOCC3)ccc2O[C@@H]1CN(C)S(=O)(=O)c1cccs1 | i | nt | nt | i | i
CCCCCCCCCc1conc1C(=O)CP(=O)(OC)OC | i | i | nt | i | nt
O=C(C1CC1)N1CC(=O)N2[C@H](C1)[C@@H](c1ccc(-c3cccnc3)cc1)[C@@H]2CO | nt | nt | nt | i | i
CC(=O)N/N=C(\C)CC(=O)Nc1ccc2c(c1)OCCO2 | 43.3 | i | nt | i | i
CN(C)CCN(Cc1cc2cc3c(cc2[nH]c1=O)OCO3)C(=S)NCc1ccco1 | 43 | i | i | i | i
CC(CC(=O)NCc1ccc(F)cc1)=NNC(N)=S | nt | nt | i | nt | nt
Cc1ccc(Cc2c(-c3cccc(Br)c3)nc3c(Cl)cc(C(F)(F)F)cn23)cc1 | i | nt | nt | i | 25
CC(C)(C)C(=O)N1N=C(c2ccc(NS(C)(=O)=O)cc2)CC1c1cccs1 (stereo not drawn) | 43 | i | i | i | i
CCN(C(=O)C(C)N1C(=O)/C(=C/c2ccco2)SC1=S)C1CCS(=O)(=O)C1 (stereo not drawn) | i | i | nt | 50 | i
